Experimental data: ChEMBL document CHEMBL4396951, “Optimization and anti-inflammatory evaluation of methyl gallate derivatives as a myeloid differentiation protein 2 inhibitor” (Bioorg Med Chem, 2019)
The source made the active and inactive calls. The rule behind the calls is not given here.

What was measured:
Peritoneal macrophage [1] = assay: Antiinflammatory activity in C57BL/6 mouse primary peritoneal macrophages assessed as inhibition of LPS-induced IL-6 production at 10 uM preincubated for 30 mins followed by LPS stimulation and measured after 24 hrs by sandwich ELISA; assay type: functional, cell-based
How it was run: (§1)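 Thioglycollate-elicited mouse peritoneal macrophages in RPMI-1640/10% FBS. Compound pretreatment for 30 min (10 μM for single-point screening, graded concentrations for dose-response), then 0.5 μg/mL LPS for 24 h. TNF-α and IL-6 in culture medium measured by sandwich ELISA and normalized to total protein in cell lysates; n = 3.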

Peritoneal macrophage [2] = assay: Antiinflammatory activity in C57BL/6 mouse primary peritoneal macrophages assessed as inhibition of LPS-induced TNFalpha production at 10 uM preincubated for 30 mins followed by LPS stimulation and measured after 24 hrs by sandwich ELISA; assay type: functional, cell-based; how it was run: as §1
Peritoneal macrophage [3] = assay: Antiinflammatory activity in C57BL/6 mouse primary peritoneal macrophages assessed as inhibition of LPS-induced IL-6 production at 10 uM preincubated for 30 mins followed by LPS stimulation and measured after 24 hrs by sandwich ELISA relative to control; assay type: functional; conditions: C57BL/6, Peritoneal macrophage; how it was run: as §1
Peritoneal macrophage [4] = assay: Antiinflammatory activity in C57BL/6 mouse primary peritoneal macrophages assessed as inhibition of LPS-induced TNFalpha production at 10 uM preincubated for 30 mins followed by LPS stimulation and measured after 24 hrs by sandwich ELISA relative to control; assay type: functional; conditions: C57BL/6, Peritoneal macrophage; how it was run: as §1
Peritoneal macrophage [5] = assay: Antiinflammatory activity in C57BL/6 mouse primary peritoneal macrophages assessed as inhibition of LPS-induced IL-6 production preincubated for 30 mins followed by LPS stimulation and measured after 24 hrs by sandwich ELISA; assay type: functional, cell-based; how it was run: as §1
Peritoneal macrophage [6] = assay: Antiinflammatory activity in C57BL/6 mouse primary peritoneal macrophages assessed as inhibition of LPS-induced TNFalpha production preincubated for 30 mins followed by LPS stimulation and measured after 24 hrs by sandwich ELISA; assay type: functional, cell-based; how it was run: as §1
[7] = Stability of compound in pH 7.4 phosphate buffer at 20 uM measured up to 25 mins by UV-VIS spectroscopy; assay type: physicochemical; conditions: pH 7.4, 25 min

| SMILES | inhibition (Peritoneal macrophage [1]) | inhibition (Peritoneal macrophage [2]) | also measured |
| --- | --- | --- | --- |
| O=C(Nc1ccc2c(c1)CCC2)c1c(Cl)cccc1Cl | Active | Active | – |
| COc1ccc(NC(=O)c2cc(O)c(O)c(O)c2)cc1 | Active | Active | – |
| CN(C)c1ccccc1C(=O)Nc1ccc2c(c1)CCC2 | Active | Active | inhibition at 10 µM (Peritoneal macrophage [3]): > 50%; inhibition at 10 µM (Peritoneal macrophage [4]): > 50%; inhibition (Peritoneal macrophage [5]): Dose-dependent effect; inhibition (Peritoneal macrophage [6]): Dose-dependent effect; Stability [7]: Stable |
| Cc1ccc(C(=O)Nc2ccc3c(c2)CCC3)s1 | Active | Active | – |
| COc1cc(NC(=O)c2cc(O)c(O)c(O)c2)cc(OC)c1 | Active | Active | – |
| O=C(Nc1ccc2c(c1)CCC2)c1cc(Cl)nc(Cl)c1 | Active | Active | – |
| COc1ccc(CNC(=O)c2cc(O)c(O)c(O)c2)cc1OC | Active | Active | – |
| O=C(Cc1ccc([N+](=O)[O-])cc1[N+](=O)[O-])Nc1ccc2c(c1)CCC2 | Active | Active | – |
| O=C(Nc1ccccc1)c1cc(O)c(O)c(O)c1 | Active | Active | – |
| O=C(NCc1ccccc1)c1cc(O)c(O)c(O)c1 | Active | Active | – |
| CC(=O)N1CCc2cc(NC(=O)c3cc(O)c(O)c(O)c3)ccc21 | Active | Active | – |
| COc1cc(CC(=O)Nc2ccc3c(c2)CCC3)cc(OC)c1 | Active | Active | – |
| CN(C)c1cccc(C(=O)Nc2ccc3c(c2)CCC3)c1 | Active | Active | – |
| O=C(/C=C/c1ccccc1C(F)(F)F)Nc1ccc2c(c1)CCC2 | Active | Active | – |
| O=C(Nc1ccc2c(c1)CCC2)c1ccccc1C(F)(F)F | Active | Active | – |
| COc1ccc(/C=C/C(=O)Nc2ccc3c(c2)CCC3)cc1O | Active | Active | – |
| COc1ccc(/C=C/C(=O)Nc2ccc3c(c2)CCC3)cc1OC | Active | Active | – |
| O=C(/C=C/c1cccc(OC(F)(F)F)c1)Nc1ccc2c(c1)CCC2 | Active | Active | – |
| O=C(Nc1ccc(F)cc1)c1cc(O)c(O)c(O)c1 | Active | Active | – |

| SMILES | inhibition (Peritoneal macrophage [1]) | inhibition (Peritoneal macrophage [2]) | also measured |
| --- | --- | --- | --- |
| O=C(CCCc1c[nH]c2ccccc12)Nc1ccc2c(c1)CCC2 | Active | Active | – |
| O=C(Nc1ccc2c(c1)CCC2)c1ccc(Cl)c([N+](=O)[O-])c1 | Active | Active | – |
| COc1ccc(OC)c(/C=C/C(=O)Nc2ccc3c(c2)CCC3)c1 | Active | Active | – |
| O=C(Nc1ccc2c(c1)CCC2)c1cccc(N2CCCC2)c1 | Active | Active | – |
| CCN(CC)c1ccc(C(=O)Nc2ccc3c(c2)CCC3)cc1 | Active | Active | – |
| COc1ccc2cc(C(=O)Nc3ccc4c(c3)CCC4)[nH]c2c1 | Active | Active | inhibition at 10 µM (Peritoneal macrophage [3]): > 50%; inhibition at 10 µM (Peritoneal macrophage [4]): > 50%; inhibition (Peritoneal macrophage [5]): Dose-dependent effect; inhibition (Peritoneal macrophage [6]): Dose-dependent effect; Stability [7]: Stable |
| O=C(Cc1cccc2ccccc12)Nc1ccc2c(c1)CCC2 | Active | Active | inhibition at 10 µM (Peritoneal macrophage [3]): > 50%; inhibition at 10 µM (Peritoneal macrophage [4]): > 50%; inhibition (Peritoneal macrophage [5]): Dose-dependent effect; inhibition (Peritoneal macrophage [6]): Dose-dependent effect; Stability [7]: Stable |
| COc1cc(/C=C/C(=O)Nc2ccc3c(c2)CCC3)cc(OC)c1O | Active | Active | – |
| COc1cc(/C=C/C(=O)Nc2ccc3c(c2)CCC3)cc(OC)c1OC | Active | Active | – |
| O=C(Nc1ccc2c(c1)CCC2)c1cc2ccccc2[nH]1 | Active | Active | – |
| CN1CCN(c2ccc(NC(=O)c3cc(O)c(O)c(O)c3)cc2)CC1 | Active | Active | – |
| COc1ccccc1CNC(=O)c1cc(O)c(O)c(O)c1 | Active | Active | – |
| CC(=O)Nc1ccc(C(=O)Nc2ccc3c(c2)CCC3)cc1 | Active | Active | – |
| O=C(Nc1ccc(N2CCOCC2)cc1)c1cc(O)c(O)c(O)c1 | Active | Active | – |
| CN1CCN(Cc2ccc(NC(=O)c3cc(O)c(O)c(O)c3)cc2)CC1 | Active | Active | – |
| O=C(Nc1ccc2c(c1)CCC2)c1cccc(N2CCOCC2)c1 | Active | Active | – |
| CCOc1ccc(NC(=O)c2cc(O)c(O)c(O)c2)cc1 | Active | Active | – |
| O=C(Nc1ccc2cc[nH]c2c1)c1cc(O)c(O)c(O)c1 | Active | Active | – |
| Cc1ncsc1C(=O)Nc1ccc2c(c1)CCC2 | Active | Active | – |
